Measured values: ChEMBL document CHEMBL3867427, “Cytotoxic Guanidine Alkaloids from a French Polynesian Monanchora n. sp. Sponge” (J Nat Prod, 2016)

Experiments:
[1] = Antiproliferative activity against human HL60 cells at 1 to 10 uM after 72 hrs by cell titer 96 aqueous one solution based assay relative to control; assay type: functional, HL-60
[2] = Antiproliferative activity against human HCT116 cells after 72 hrs by cell titer 96 aqueous one solution based assay; assay type: functional; conditions: HCT-116, 72 h
[3] = Antiproliferative activity against human HCT116 cells at 1 to 10 uM after 72 hrs by cell titer 96 aqueous one solution based assay relative to control; assay type: functional, HCT-116
[4] = Antiproliferative activity against human HL60 cells after 72 hrs by cell titer 96 aqueous one solution based assay; assay type: functional; conditions: HL-60, 72 h
[5] = Antiproliferative activity against human MDA435 cells after 72 hrs by cell titer 96 aqueous one solution based assay; assay type: functional; conditions: MDA-MB-435, 72 h
[6] = Antiproliferative activity against human MDA435 cells at 1 to 10 uM after 72 hrs by cell titer 96 aqueous one solution based assay relative to control; assay type: functional, MDA-MB-435
[7] = Cytotoxicity against human KB cells assessed as inhibition of cell proliferation at 1 uM after 72 hrs by cell titer 96 aqueous one solution based assay; assay type: functional
Procedure, shortened: (§1)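 KB cells in D-MEM with 10% FCS and antibiotics/fungizone under 5% CO2. 600 cells/well treated 24 h after seeding, 1% DMSO final, against DMSO controls. After 72 h, CellTiter 96 AQueous One for 3 h at 37 °C, absorbance 490 nm. Inhibition = [1 − (OD490 treated/OD490 control)] × 100, triplicate; mean ± SE.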

[8] = Cytotoxicity against human KB cells assessed as inhibition of cell proliferation at 10 uM after 72 hrs by cell titer 96 aqueous one solution based assay; assay type: functional; procedure, shortened: as §1
[9] = Antiproliferative activity against human KB cells after 72 hrs by cell titer 96 aqueous one solution based assay; assay type: functional
Procedure, shortened: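 KB cells (NCI origin) in D-MEM with 10% fetal calf serum, penicillin, streptomycin and fungizone under 5% CO2. 600 cells/well, dosed 24 h after plating from DMSO stocks (1% DMSO final; DMSO-only controls). 72 h exposure, then CellTiter 96 AQueous One for 3 h at 37 °C, A490. IC50 (50% inhibition) from 5 nM–100 μM in separate duplicate experiments.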

[10] = Antiproliferative activity against mouse B16F10 cells at 1 to 10 uM after 72 hrs by neutral red staining based assay relative to control; assay type: functional, B16-F10
Procedure, shortened: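 B16F10 cells in supplemented DMEM at 37 °C, 5% CO2, 20 000/well, treated 24 h after plating with 1% DMSO final. After 72 h exposure, neutral red uptake (40 μg/mL, 3 h, 37 °C), acid-ethanol destain, absorbance 540 nm. Inhibition = [1 − (OD540 treated/OD540 control)] × 100 from triplicate experiments.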

[11] = Antiproliferative activity against mouse B16F10 cells after 72 hrs by neutral red staining based assay; assay type: functional, cell-based; conditions: B16-F10, 72 h
Procedure, shortened: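 Murine B16F10 (ATCC) in DMEM with pyruvate, 10% FBS, 2% glutamine, 1% pen-strep, 37 °C, 5% CO2. 20 000 cells/well dosed 24 h later (1% DMSO final). After 72 h, PBS rinse, neutral red 40 μg/mL for 3 h at 37 °C, destain with acetic acid/EtOH/H2O 1:50:49 for 30 min at RT, A540. IC50 over 10 ng/mL–10 μg/mL, separate duplicates.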

[12] = Antiproliferative activity against human MRC5 cells after 72 hrs by cell titer 96 aqueous one solution based assay; conditions: MRC5, 72 h
[13] = Antiproliferative activity against human MRC5 cells at 1 to 10 uM after 72 hrs by cell titer 96 aqueous one solution based assay relative to control; conditions: mrc5, 72 h

Row | SMILES | Activity [1] [%] | IC50 [2] [nM] | Activity [3] [%] | IC50 [4] [nM] | IC50 [5] [nM] | Activity [6] [%] | inhibition at 1 µM [7] [%] | inhibition at 10 µM [8] [%] | IC50 [9] [nM] | Activity [10] [%] | IC50 [11] [nM] | IC50 [12] [nM] | Activity [13] [%]
1 | CCCCCCC[C@@H]1N=C(N)N2CCCC2=C1C(=O)O | 100 | 9900 | 100 | 3800 to 7100 | 9300 to 11000 | 100 | 61 | 96 | 6700 to 7700 | – | – | – | –
2 | CC[C@H]1C=CCC[C@@]2(C[C@@H]3CC[C@@H]4C[C@]5(CCC[C@@H](C)O5)NC(=[N+]43)N2)O1 | – | – | – | – | – | – | 0 | 84 | – | – | – | – | –
3 | CC[C@H]1C=CCC[C@@]2(C[C@@H]3CC[C@@H]4[C@H](C(=O)OCCCCCCCCCCCCCCCC(=O)N(CCCN)CC(O)CCN)[C@]5(CCC[C@@H](C)O5)NC(=[N+]34)N2)O1 (stereo not given in full) | 100 | 7 | 100 | 4 to 6 | 9 to 15 | 100 | 100 | 99 | 5 | 100 | 200 | – | –
4 | CC[C@H]1C=CCC[C@@]2(C[C@@H]3CC[C@@H]4[C@H](C(=O)OCCCCCCCCCCCCCCC(=O)N(CCCN)CC(O)CCN)[C@]5(CCC[C@@H](C)O5)NC(=[N+]34)N2)O1 (stereo not given in full) | 100 | 3100 to 3400 | 100 | 5000 to 5400 | – | – | 89 | 100 | 300 | – | – | 3200 to 3400 | 100
5 | CCCCCCCCC[C@@H]1N=C(N)N2CCCC2=C1C(=O)O | – | – | – | – | – | – | 0 | 72 | – | – | – | – | –
6 | CC[C@H]1C=CCC[C@@]2(C[C@@H]3CC[C@@H]4[C@H](C(=O)OCCCCCCCCCCCCCCCCC(=O)N(CCCN)CC(O)CCN)[C@]5(CCC[C@@H](C)O5)NC(=[N+]34)N2)O1 (stereo not given in full) | 100 | 20 to 50 | 100 | 10 to 30 | 40 to 70 | 100 | 96 | 100 | 5 to 20 | 100 | 200 | – | –
7 | CCCCCCCCC[C@@H]1N=C(N)N2CCCC2=C1C(=O)OCCCCNC(=N)N | – | – | – | – | – | – | 97 | 100 | 30 | – | – | – | –
8 | CC[C@H]1C=CCC[C@@]2(C[C@@H]3CC[C@@H]4[C@H](C(=O)OCCCCCCCCCCCCCCCC(=O)O)[C@]5(CCCCO5)NC(=[N+]34)N2)O1 | – | – | – | – | – | – | 80 | 95 | 500 to 600 | – | – | – | –
9 | CC[C@H]1C=CCC[C@@]2(C[C@@H]3CC[C@@H]4[C@H](C(=O)OCCCCCCCCCCCCCCCC(=O)O)[C@]5(CCC[C@@H](C)O5)NC(=[N+]34)N2)O1 | – | – | – | – | – | – | 85 | 97 | 500 to 600 | – | – | – | –
10 | CCCCCCC[C@@H]1N=C(N)N2CCCC2=C1C(=O)OCCCCNC(=N)N | – | – | – | – | – | – | 80 | 100 | 100 to 200 | – | – | – | –
11 | CC[C@H]1C=CCC[C@@]2(C[C@@H]3CC[C@@H]4[C@H](C(=O)OCCCCCCCCCCCCCCCCCC(=O)N(CCCN)CCCC(N)=O)[C@]5(CCC[C@@H](C)O5)NC(=[N+]34)N2)O1 | – | – | – | – | – | – | 100 | 100 | 50 to 70 | 100 | 800 to 850 | – | –
12 | CCCCCCCC[C@@H]1N=C(N)N2CCCC2=C1C(=O)OCCCCNC(=N)N | 100 | 3400 to 4200 | 100 | 8000 to 9100 | – | – | 86 | 100 | 300 | – | – | 3600 to 4100 | 100
13 | CCCCCCCCCc1cc2[n+](c(N)n1)CCC2 | 100 | 740 to 840 | 100 | 1300 | 320 to 860 | 100 | 82 | 99 | 200 to 400 | – | – | 550 to 600 | 100
14 | CCCCCCCCCc1nc(N)[n+]2c(c1C(=O)OCCCCNC(=N)N)CCC2 | 100 | 3400 to 3500 | 100 | 3600 to 5400 | – | – | 89 | 98 | 100 | – | – | 3400 to 3900 | 100
